1 compound from paper PMC3337761 (Drug Development and Industrial Pharmacy, 2010) can be followed below.

As usually defined, the AUC(0-t) is the area under the concentration-time curve up to a stated or last time point. A high value points to more exposure. By clearance is commonly meant a measure of how efficiently the substance is removed, as volume per time. Low values mean a low capacity for elimination, high ones a high capacity for elimination. For orientation: bioavailability means the share of a dose that reaches the circulation, judged against a reference dose that is usually intravenous. Read a high bioavailability as good availability. Broadly, the Cmax is the highest concentration seen after dosing. One may read the Tmax as the time from dosing to the highest level. For orientation: solubility means the concentration that dissolves in the medium under given conditions.

A short description of series [1]: Pharmacokinetics in rhesus macaques. It is filed as in vivo, Rhesus Macaques (Macaca mulatta). The method in brief:
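Two rhesus macaques, fasted overnight with water allowed. Oral powder was mixed into a chocolate treat, with dose set by the amount eaten. After a 2-week washout, i.v. dosing used 5 mg/mL in 25% Cremophor EL/75% PBS. Ketamine 10 mg/kg i.m. for sampling. EDTA plasma taken pre-dose to 24 h, C18 SPE, then LC-ESI-MS (m/z 277; analogue internal standard; calibration 25 nM–2.5 µM). F = dose-normalised AUC po/iv.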

A short description of series [2]: Solubility in solvents. It is filed as physicochemical.
Setting [3] is: male, rhesus monkey, plasma, iv, 5 mg/kg.
Setting [4] is: male, rhesus monkey, plasma, po, 50 mg/kg.

SMILES strings stand for the structures. Converted amounts (≈) assume the structure as drawn.

In series [1] (setting [3]), `Clc1ccccc1C(c1ccccc1)(c1ccccc1)n1cccn1` [TRAM-34, 1-[(2-chlorophenyl)-diphenylmethyl]-1H-pyrazole] gave an AUC(0-t) of 3.64 µM·h, a Vd of 11.1 L/kg and a clearance of 53.3 mL/min/kg. This compound had a bioavailability in series [1] (male, rhesus monkey, plasma, oral, 50 mg/kg) of 0.3%. Besides, in series [1] (setting [4]), the exposure AUC(0-t) stood at 0.103 µM·h, the highest level (Cmax) was 22.5 nM and the time to peak (Tmax) was 2 h. The same compound had a Vd in series [1] (oral powder without enteric coating, 50 mg/kg, Rhesus Macaques) of 6.5 L/kg. Further, the solubility in series [2] (ethanol, organic solvent or mixture) was determined as 4000 µg/mL (≈ 11.6 mM). In addition, the solubility in water entry in series [2] (water) is listed as “practically insoluble in water”.
